Measured values taken from ChEMBL document CHEMBL1138356, “Design and synthesis of human immunodeficiency virus entry inhibitors: sulfonamide as an isostere for the alpha-ketoamide group” (J Med Chem, 2007).
pIC50: −log10 of the molar value.

Assays:
[1] = Cytotoxicity against human U87 cells expressing CD4 and CXCR4; format: cell-based, U-87MG ATCC
[2] = tested on: Human immunodeficiency virus 1; assay: Antiviral activity against HIV1 pseudovirus in U87 cells expressing CD4 and CCR5 after 72 hrs by M33 pseudotyped assay; format: functional, organism-based, U-87MG ATCC; details: Human immunodeficiency virus 1, U-87 MG
Outline: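 M33 pseudotyped viral attachment assay giving IC50 values. Specificity for HIV was judged by counter-screening against AMLV-pseudotyped virus at concentrations above 100× the M33 IC50.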

COC(=O)[C@@H]1CN(C(=O)c2ccccc2)CCN1S(=O)(=O)c1c[nH]c2ncccc12
CC50 [1]: > 40 µM
pIC50 [2]: < 4.70

C[C@@H]1CN(C(=O)c2ccccc2)CCN1S(=O)(=O)c1c[nH]c2c(-n3cncn3)ccc(F)c12
CC50 [1]: > 40 µM
pIC50 [2]: 6.30

C[C@@H]1CN(C(=O)c2ccccc2)CCN1S(=O)(=O)c1c[nH]c2c(-n3ccnn3)nccc12
CC50 [1]: > 40 µM
pIC50 [2]: 7.57

C[C@@H]1CN(C(=O)c2ccccc2)CCN1S(=O)(=O)c1c[nH]c2cccc(F)c12
CC50 [1]: > 40 µM
pIC50 [2]: 6.70

C[C@H]1CN(C(=O)c2ccccc2)CCN1S(=O)(=O)c1c[nH]c2ncccc12
CC50 [1]: > 40 µM
pIC50 [2]: < 4.70

C[C@@H]1CN(C(=O)c2ccccc2)CCN1S(=O)(=O)c1c[nH]c2c(F)c(F)c(F)c(F)c12
CC50 [1]: > 40 µM
pIC50 [2]: 5.33

CC1CN(C(=O)c2cccs2)CCN1S(=O)(=O)c1c[nH]c2ncccc12 (racemic)
CC50 [1]: > 40 µM
pIC50 [2]: 5.34

CC1CN(C(=O)c2ccc3occc3c2)CCN1S(=O)(=O)c1c[nH]c2ncccc12 (racemic)
CC50 [1]: > 40 µM
pIC50 [2]: 5.00

C[C@@H]1CN(C(=O)c2ccccc2)CCN1S(=O)(=O)c1c[nH]c2c(-n3ccnc3)nccc12
CC50 [1]: > 40 µM
pIC50 [2]: 7.10

NC(=O)[C@@H]1CN(C(=O)c2ccccc2)CCN1S(=O)(=O)c1c[nH]c2ncccc12
CC50 [1]: > 40 µM
pIC50 [2]: < 4.70

CC1CN(C(=O)c2ccccc2)CCN1S(=O)(=O)c1c[nH]c2c(-n3cc(CN(C)C)nn3)nccc12 (racemic)
CC50 [1]: > 40 µM
pIC50 [2]: 5.96

CC1CN(C(=O)c2ccccc2)CCN1S(=O)(=O)c1c[nH]c2c(-n3cncn3)nccc12 (racemic)
CC50 [1]: > 40 µM
pIC50 [2]: 6.70

C[C@@H]1CN(C(=O)c2csc(Br)n2)CCN1S(=O)(=O)c1c[nH]c2ncccc12
CC50 [1]: > 40 µM
pIC50 [2]: 6.38

COCc1cn(-c2ncc(F)c3c(S(=O)(=O)N4CCN(C(=O)c5ccccc5)CC4C)c[nH]c23)nn1 (racemic)
CC50 [1]: > 40 µM
pIC50 [2]: 6.24

Cc1ccc(C(=O)N2CCN(S(=O)(=O)c3c[nH]c4ncccc34)C(C)C2)cc1 (racemic)
CC50 [1]: > 40 µM
pIC50 [2]: 4.91

C[C@@H]1CN(C(=O)c2ccccc2)CCN1S(=O)(=O)c1c[nH]c2c(-n3ccnc3)ncc(F)c12
CC50 [1]: > 40 µM
pIC50 [2]: 7.44

Cc1ccc(C(=O)N2CCN(S(=O)(=O)c3c[nH]c4ncccc34)[C@H](C)C2)s1
CC50 [1]: > 40 µM
pIC50 [2]: 5.64

CC1CN(C(=O)c2ccc3[nH]ccc3c2)CCN1S(=O)(=O)c1c[nH]c2ncccc12 (racemic)
CC50 [1]: > 40 µM
pIC50 [2]: 5.34

CC1CN(C(=O)c2ccccc2)CCN1S(=O)(=O)c1c[nH]c2c(-c3cc[nH]n3)nccc12 (racemic)
CC50 [1]: > 40 µM
pIC50 [2]: 6.85

C[C@@H]1CN(C(=O)c2cnccn2)CCN1S(=O)(=O)c1c[nH]c2ncccc12
CC50 [1]: > 40 µM
pIC50 [2]: 5.04

CC1CN(C(=O)c2cnc3ccccc3n2)CCN1S(=O)(=O)c1c[nH]c2ncccc12 (racemic)
CC50 [1]: > 40 µM
pIC50 [2]: 5.27

C[C@@H]1CN(C(=O)c2ccccc2)CCN1S(=O)(=O)c1c[nH]c2ccc(C#N)cc12
CC50 [1]: > 40 µM
pIC50 [2]: < 4.70

C[C@@H]1CN(C(=O)c2ccccc2)CCN1S(=O)(=O)c1c[nH]c2c(-n3cc(CF)nn3)nccc12
CC50 [1]: > 40 µM
pIC50 [2]: 6.62

CC1CN(C(=O)c2ccccc2)CCN1S(=O)(=O)c1c[nH]c2c(Cl)nccc12 (racemic)
CC50 [1]: > 40 µM
pIC50 [2]: 4.96

C[C@@H]1CN(C(=O)c2ccccc2)CCN1S(=O)(=O)c1c[nH]c2c(-n3nccn3)ccc(F)c12
CC50 [1]: > 40 µM
pIC50 [2]: 6.70

COc1cc2c(S(=O)(=O)N3CCN(C(=O)c4ccccc4)CC3C)c[nH]c2cn1 (racemic)
CC50 [1]: > 40 µM
pIC50 [2]: < 4.40

CC[C@@H]1CN(C(=O)c2ccccc2)CCN1S(=O)(=O)c1c[nH]c2ncccc12
CC50 [1]: > 40 µM
pIC50 [2]: 4.80

CC1CN(C(=O)c2ccc3scnc3c2)CCN1S(=O)(=O)c1c[nH]c2ncccc12 (racemic)
CC50 [1]: > 40 µM
pIC50 [2]: 4.90

O=C(c1ccccc1)N1CCN(S(=O)(=O)c2c[nH]c3ncccc23)CC1
CC50 [1]: > 40 µM
pIC50 [2]: 4.66

C[C@@H]1CN(C(=O)c2ccccc2)CCN1S(=O)(=O)c1c[nH]c2c(-n3cc(CO)nn3)nccc12
CC50 [1]: > 40 µM
pIC50 [2]: 6.60

CC1CN(C(=O)c2ccccc2)CCN1S(=O)(=O)c1c[nH]c2c(-c3ncon3)nccc12 (racemic)
CC50 [1]: > 40 µM
pIC50 [2]: 5.91

C[C@H]1CN(S(=O)(=O)c2c[nH]c3ncccc23)CCN1C(=O)c1ccccc1
CC50 [1]: > 40 µM
pIC50 [2]: < 4.70

C[C@@H]1CN(C(=O)c2ccccc2)CCN1S(=O)(=O)c1c[nH]c2c(F)ccc(F)c12
CC50 [1]: > 40 µM
pIC50 [2]: 6.43

CC1CN(C(=O)c2ccccc2)CCN1S(=O)(=O)c1c[nH]c2c(-c3nccs3)nccc12 (racemic)
CC50 [1]: > 40 µM
pIC50 [2]: 6.30

C[C@@H]1CN(C(=O)c2ccccn2)CCN1S(=O)(=O)c1c[nH]c2ncccc12
CC50 [1]: > 40 µM
pIC50 [2]: 5.48

C[C@@H]1CN(C(=O)c2ccccc2)CCN1C(=O)C(=O)c1c[nH]c2ncccc12
CC50 [1]: > 40 µM
pIC50 [2]: 7.52

C[C@@H]1CN(C(=O)c2cccc(Cl)c2)CCN1S(=O)(=O)c1c[nH]c2ncccc12
CC50 [1]: > 40 µM
pIC50 [2]: 5.08

C[C@@H]1CN(C(=O)c2cc3ccccc3o2)CCN1S(=O)(=O)c1c[nH]c2ncccc12
CC50 [1]: > 40 µM
pIC50 [2]: 5.52

Cc1cn(-c2nccc3c(S(=O)(=O)N4CCN(C(=O)c5ccccc5)CC4C)c[nH]c23)nn1 (racemic)
CC50 [1]: > 40 µM
pIC50 [2]: 6.07

C[C@@H]1CN(C(=O)c2ccccc2)CCN1S(=O)(=O)c1c[nH]c2c(-n3cncn3)nccc12
CC50 [1]: > 40 µM
pIC50 [2]: 6.82

C[C@@H]1CN(C(=O)c2ccccc2)CCN1S(=O)(=O)c1c[nH]c2ccccc12
CC50 [1]: > 40 µM
pIC50 [2]: 6.37

COc1cc2c(S(=O)(=O)N3CCN(C(=O)c4ccccc4)C[C@H]3C)c[nH]c2cn1
CC50 [1]: > 40 µM
pIC50 [2]: 5.04

NC(=O)[C@H]1CN(C(=O)c2ccccc2)CCN1S(=O)(=O)c1c[nH]c2ncccc12
CC50 [1]: > 40 µM
pIC50 [2]: < 4.70

C[C@@H]1CN(C(=O)c2ccccc2)CCN1S(=O)(=O)c1c[nH]c2c(-n3ccnn3)ccc(F)c12
CC50 [1]: > 40 µM
pIC50 [2]: 6.82

CC1CN(C(=O)c2ccccc2)CCN1S(=O)(=O)c1c[nH]c2c(-c3cccnc3)nccc12 (racemic)
CC50 [1]: > 40 µM
pIC50 [2]: 6.19

COc1ncc(OC)c2c(C(=O)C(=O)N3CCN(C(=O)c4ccccc4)CC3)c[nH]c12
CC50 [1]: > 40 µM
pIC50 [2]: 7.59

CC1CN(C(=O)c2ccccc2)CCN1S(=O)(=O)c1c[nH]c2c(-n3cccn3)nccc12 (racemic)
CC50 [1]: > 40 µM
pIC50 [2]: 6.52

CC1CN(C(=O)c2ccccc2)CCN1S(=O)(=O)c1c[nH]c2c(Cl)nc(Cl)cc12 (racemic)
CC50 [1]: > 40 µM
pIC50 [2]: < 4.40

C[C@@H]1CN(C(=O)c2ccccc2)CCN1S(=O)(=O)c1c[nH]c2c(C#N)cc(F)cc12
CC50 [1]: > 40 µM
pIC50 [2]: 5.00

CC1CN(C(=O)c2ccccc2)CCN1S(=O)(=O)c1c[nH]c2c(-c3ccnc(N)n3)nccc12 (racemic)
CC50 [1]: > 40 µM
pIC50 [2]: 6.30

COc1ncc(OC)c2c(C(=O)C(=O)N3CCN(C(=O)c4ccccc4)C[C@H]3C)c[nH]c12
CC50 [1]: > 40 µM
pIC50 [2]: 8.30

CC1(C)CN(C(=O)c2ccccc2)CCN1S(=O)(=O)c1c[nH]c2ncccc12
CC50 [1]: > 40 µM
pIC50 [2]: < 4.70

C[C@@H]1CN(C(=O)c2ccccc2)CCN1S(=O)(=O)c1c[nH]c2ncccc12
CC50 [1]: > 40 µM
pIC50 [2]: 6.07

CC1CN(C(=O)c2ccccc2)CCN1S(=O)(=O)c1c[nH]c2c(-n3ccnc3)nccc12 (racemic)
CC50 [1]: > 40 µM
pIC50 [2]: 6.80

Cc1ncn(-c2nccc3c(S(=O)(=O)N4CCN(C(=O)c5ccccc5)CC4C)c[nH]c23)n1 (racemic)
CC50 [1]: > 40 µM
pIC50 [2]: 6.62

O=C(C(=O)N1CCN(C(=O)c2ccccc2)CC1)c1c[nH]c2ncccc12
CC50 [1]: > 40 µM
pIC50 [2]: 6.28

Cc1csc(C(=O)N2CCN(S(=O)(=O)c3c[nH]c4ncccc34)[C@H](C)C2)c1
CC50 [1]: > 40 µM
pIC50 [2]: 5.72

CC1CN(C(=O)c2ccccc2)CCN1S(=O)(=O)c1c[nH]c2c(-n3cncn3)ncc(F)c12 (racemic)
CC50 [1]: > 40 µM
pIC50 [2]: 7.10

C[C@@H]1CN(C(=O)c2ccccc2)CCN1S(=O)(=O)c1c[nH]c2c(-n3ccnn3)ncc(F)c12
CC50 [1]: > 40 µM
pIC50 [2]: 8.15
